Measured values published in ChEMBL document CHEMBL5252546, “Salutaxel, a Conjugate of Docetaxel and a Muramyl Dipeptide (MDP) Analogue, Acts as Multifunctional Prodrug That Inhibits Tumor Growth and Metastasis” (J Med Chem, 2018).
Active and inactive are the calls of the source. The rule behind the calls is not given here.

Tests used:
[1] = Cmax in rat at 8 mg/kg,iv measured upto 24 hrs; format: ADME, organism-based; design: time < 24 hrs, dose 8 mg/kg, route iv; conditions: in vivo
In short: (§1)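 Rats were given a single iv injection at 2, 4 or 8 mg/kg. Plasma parent drug and released docetaxel were followed over time. Cmax, Tmax, AUC, MRT, t1/2, CL and Vss were reported for males, females and all animals combined.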

4T1 [2] = test: Antitumor activity against mouse 4T1 cells implanted in BALB/c mouse assessed as decrease in serum TIMP-1 level at 10 mg/kg,iv administrated once per week for 4 weeks by ELISA; format: functional, organism-based
In short: (§2)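 4T1 fat-pad model in BALB/c mice, iv 5–20 mg/kg once weekly for 4 weeks, with vehicle and naive groups; serum MMP9, TIMP-1, IL-6 and S100A9 measured by mouse ELISA kits.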

[3] = MRT (0 to infinity) in male rat at 2 mg/kg,iv measured upto 24 hrs; format: ADME, organism-based; conditions: in vivo
[4] = Tmax in female rat at 4 mg/kg,iv measured upto 24 hrs; format: ADME, organism-based; conditions: in vivo
4T1 [5] = test: Antitumor activity against mouse 4T1 cells xenografted with BALB/c mouse assessed as decrease in lung metastasis at 10 mg/kg,iv administrated once per week for 4 weeks; format: functional, organism-based
In short: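 4T1 cells injected into the mammary fat pad of BALB/c mice; iv saline vehicle or 5, 10 or 20 mg/kg once weekly for 4 weeks; body weight, tumour volume, tumour weight, lung metastatic nodule count and metastasis score recorded; n = 10, mean ± SEM, ANOVA and Student's t test.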

[6] = Tmax in female rat at 8 mg/kg,iv measured upto 24 hrs; format: ADME, organism-based; conditions: in vivo
NCI-H522 = test: Antiproliferative activity against human NCI-H522 cells assessed inhibition of cell growth incubated for 72 hrs by SRB assay; format: functional, cell-based; conditions: NCI-H522, 72 h
[7] = Drug distribution in rat liver at 4 mg/kg,iv measured by 0.25 hrs; format: ADME, organism-based; conditions: in vivo
In short: (§3)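 Rats received 4 mg/kg iv. Parent drug and released docetaxel were assayed in tissues and plasma from the first sampling at 0.25 h to 24 h. The lower limit of quantitation was 200 ng/g.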

[8] = Drug metabolism in rat hepatocytes assessed as docetaxel metabolite formation at 20 uM incubated for 180 mins; format: ADME, cell-based, Hepatocyte; conditions: 3 h
4T1 [9] = test: Antitumor activity against mouse 4T1 cells implanted in BALB/c mouse assessed as decrease in serum IL-6 level at 10 mg/kg,iv administrated once per week for 4 weeks by ELISA; format: functional, organism-based; in short: as §2
[10] = Plasma protein binding in dog plasma incubated for 4 hrs; format: ADME, cell-free, Canis lupus familiaris; conditions: read-out: PPB (converted)
[11] = MRT (0 to infinity) in female rat at 8 mg/kg,iv measured upto 24 hrs; format: ADME, organism-based; conditions: in vivo
[12] = Stability in monkey plasma assessed as compound remaining at 1 uM incubated for 6 hrs; format: ADME, cell-free, Macaca mulatta; conditions: rhesus monkey
[13] = Drug concentration in rat plasma at 4 mg/kg,iv measured after 24 hrs; format: ADME, organism-based; conditions: in vivo; in short: as §3
[14] = MRT (0 to infinity) in male Beagle dog at 4 mg/kg,iv measured upto 24 hrs; format: ADME, organism-based, Canis lupus familiaris; conditions: in vivo
[15] = Half life in female Beagle dog at 4 mg/kg,iv measured upto 24 hrs; format: ADME, organism-based, Canis lupus familiaris; conditions: in vivo
[16] = AUC (0-t) in Beagle dog at 4 mg/kg,iv measured upto 24 hrs; format: ADME, organism-based, Canis lupus familiaris; design: dose 4 mg/kg, time < 24 hrs, route iv; conditions: in vivo
In short: (§4)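 Single iv dose: rats 2, 4 or 8 mg/kg by intravenous injection; Beagle dogs 1, 2 or 4 mg/kg by intravenous infusion. Plasma concentration–time data were analysed by sex and pooled. Reported parameters: Cmax, Tmax, AUC0−t, AUC0−∞, MRT0−∞, t1/2, CL, Vss, given as mean ± SD.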

[17] = Stability in mouse plasma assessed as compound remaining at 1 uM incubated for 6 hrs; format: ADME, cell-free
[18] = Stability in monkey hepatocyte assessed as compound remaining at 3 uM incubated upto 120 mins; format: ADME, cell-based, Macaca mulatta; conditions: rhesus monkey, hepatocytes, 2 h
[19] = Clearance in female Beagle dog at 4 mg/kg,iv measured upto 24 hrs; format: ADME, organism-based, Canis lupus familiaris; conditions: in vivo
In short: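 Beagle dogs were given a single iv infusion at 1, 2 or 4 mg/kg. Plasma parent drug and released docetaxel were followed over time. Cmax, Tmax, AUC, MRT, t1/2, CL and Vss were reported by sex and for all dogs combined.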

[20] = Cmax in female rat at 2 mg/kg,iv measured upto 24 hrs; format: ADME, organism-based; design: time < 24 hrs, dose 2 mg/kg, route iv; conditions: in vivo; in short: as §1
[21] = Drug concentration in rat brain at 4 mg/kg,iv measured after 24 hrs; format: ADME, organism-based; conditions: in vivo; in short: as §3
[22] = MRT in mouse tumor implanted with mouse 4T1 cells at 10 mg/kg,iv measured upto 72 hrs; format: ADME, organism-based, Neoplasm
[23] = MRT (0 to infinity) in male rat at 4 mg/kg,iv measured upto 24 hrs; format: ADME, organism-based; conditions: in vivo
[24] = AUC (0-t) in male rat at 8 mg/kg,iv measured upto 24 hrs; format: ADME, organism-based; design: time < 24 hrs, dose 8 mg/kg, route iv; conditions: in vivo; in short: as §4
[25] = Prodrug conversion in mouse tumor implanted with mouse 4T1 cells assessed as MRT of docetaxel at 4 mg/kg,iv measured upto 72 hrs; format: ADME, organism-based, Neoplasm; conditions: in vivo
[26] = Half life in female Beagle dog at 1 mg/kg,iv measured upto 24 hrs; format: ADME, organism-based, Canis lupus familiaris; conditions: in vivo
[27] = AUC (0-infinity) in male rat at 4 mg/kg,iv measured upto 24 hrs; format: ADME, organism-based; design: time < 24 hrs, dose 4 mg/kg, route iv; conditions: in vivo; in short: as §4
[28] = Toxicity in BALB/c mouse injected with mouse 4T1 cells assessed as body weight loss at 5.7 mg/kg,iv administrated once per week for 4 weeks; format: organism-based; conditions: in vivo, 672 h
4T1 [29] = test: Antitumor activity against mouse 4T1 cells implanted in BALB/c mouse assessed as decrease in serum TIMP-1 level at 5.7 mg/kg,iv administrated once per week for 4 weeks in presence of MDA-205 by ELISA; format: functional, organism-based
4T1 [30] = test: Antitumor activity against mouse 4T1 cells xenografted with BALB/c mouse assessed as inhibition of tumor growth at 5.7 mg/kg,iv administrated once per week for 4 weeks; format: functional; conditions: 4T1, 672 h
In short: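 4T1 cells injected into mammary fat pads of BALB/c mice. Dosing iv once per week for 4 weeks, saline vehicle; single-agent arms were given alone or with the peptide component (5b or 6). Endpoints were body weight, tumour volume, tumour weight, lung metastatic nodule count and lung metastasis score. Mean ± SEM, n = 10; ANOVA and Student's t test.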

[31] = MRT in mouse tumor implanted with mouse 4T1 cells at 5.7 mg/kg,iv measured upto 72 hrs; format: ADME, organism-based, Neoplasm
4T1 [32] = test: Antitumor activity against mouse 4T1 cells implanted in BALB/c mouse assessed as decrease in neutrophil in peripheral blood at 11.4 mg/kg,iv administrated qd for 2 days by blood smear staining microscopic analysis; format: functional, organism-based; conditions: time 2.0 day
In short: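 On day 19 after 4T1 implantation, mice were randomized into five groups and given iv vehicle or test article, plus ip C12-iE-DAP (50 μg/mouse) and MDP (100 μg/mouse), once daily for 2 days. Mice were killed 6 h later. Peripheral blood neutrophils/leukocytes were counted on stained blood smears at 1000×.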

4T1 [33] = test: Antitumor activity against mouse 4T1 cells implanted in BALB/c mouse assessed as increase in tumor NOD1 expression level at 5.7 mg/kg,iv administrated once per week for 4 weeks in presence of compound 5b by western blot assay; format: functional, organism-based
In short: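 Tumour-bearing BALB/c mice (4T1 cells into mammary fat pad) given iv saline vehicle or test agents once weekly for 4 weeks. Tumours excised and probed by western blot for MMP9, MMP2 and NOD1, β-actin as loading control. Bands averaged over five mice per group; representative of two independent experiments.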

in vivo = conditions: mouse, plasma, iv, 5.7 mg/kg

With CC(=O)O[C@@]12CO[C@@H]1C[C@H](O)[C@@]1(C)C(=O)[C@H](O)C3=C(C)[C@@H](OC(=O)[C@H](OC(=O)CCC(=O)NCCCC[C@H](NC(=O)CC[C@@H](NC(=O)[C@H](C)NC(=O)/C=C/c4ccc(F)cc4Cl)C(N)=O)C(=O)O)[C@@H](NC(=O)OC(C)(C)C)c4ccccc4)C[C@@](O)([C@@H](OC(=O)c4ccccc4)[C@H]21)C3(C)C the Cmax [1] was 62200 ng/mL, the Activity (4T1 [2]) was “Active” and the MRT inf [3] was 13.9 min. For the same molecule, the Tmax [4] was 4.98 min, the Activity (4T1 [5]) was “Active” and the Tmax [6] was 4.98 min. For the same molecule, the IC50 (NCI-H522) was 16.3 nM, the Drug uptake [7] was “Active” and the Drug metabolism [8] was “Metabolite_Detected”. For the same molecule, the Activity (4T1 [9]) was “Active”, the fraction unbound at 4 h [10] was 0.003 and the MRT inf [11] was 28.2 min. The Stability [12] was “Stable”, the Drug uptake [13] was 1% and the MRT inf [14] was 16.5 min. For the same molecule, the half-life [15] was 33.8 min, the AUC(0-t) at 24 h [16] was 17200 ng·h/mL and the Stability [17] was “Stable”. The Stability [18] was “Stable”, the clearance [19] was 3.85 mL/min/kg and the Cmax [20] was 14600 ng/mL. The Drug uptake [21] was “Active”, the MRT [22] was 132 min and the MRT inf [23] was 22.5 min. The AUC(0-t) at 24 h [24] was 52300 ng·h/mL, the MRT [25] was 87.4 h and the half-life [26] was 29 min. It also gave an AUC(0-inf) [27] of 20800 ng·h/mL.
With CC(=O)O[C@@]12CO[C@@H]1C[C@H](O)[C@@]1(C)C(=O)[C@H](O)C3=C(C)[C@@H](OC(=O)[C@H](O)[C@@H](NC(=O)OC(C)(C)C)c4ccccc4)C[C@@](O)([C@@H](OC(=O)c4ccccc4)[C@H]21)C3(C)C [DOCETAXEL ANHYDROUS] the Activity [28] was “Non-Toxic”, the Activity (4T1 [29]) was “Active” and the inhibition in vivo at 5.7 mg/kg (4T1 [30]) was 19.6%. The MRT [31] was 73.3 h, the Activity (4T1 [32]) was “Active” and the Activity (4T1 [33]) was “inactive”. It also gave an AUC(0-t) at 72 h (in vivo) of 2.24 µM·h.
